Results from ChEMBL document CHEMBL3120144, “Design, synthesis and molecular modeling of aloe-emodin derivatives as potent xanthine oxidase inhibitors” (Eur J Med Chem, 2014).

Columns and labels:
[1] = target: T1, Xanthine dehydrogenase/oxidase (Bos taurus, UniProt P80457); assay: Inhibition of bovine xanthine oxidase using xanthine as substrate measured for 6 mins at 50 uM at 25 degC by spectrophotometry; conditions: cattle, 0.1 h
Procedure, shortened: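 Xanthine substrate, 25 °C, in 50 mM K₂HPO₄ buffer at pH 7.8. Xanthine was added as an 84.8 μg/mL solution in the same buffer; this is the added solution's concentration, not the final one. Test compounds were dissolved in DMSO and added at various concentrations.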

[2] = target: T1, Xanthine dehydrogenase/oxidase; assay: Mixed-type inhibition of bovine xanthine oxidase using xanthine as substrate at 1.4 to 5.6 uM by Lineweaver-Burk plot; conditions: cattle
[3] = target: T1, Xanthine dehydrogenase/oxidase; assay: Inhibition of bovine xanthine oxidase using xanthine as substrate measured for 6 mins at 25 degC by spectrophotometry

T1 sequence (P80457 whole entry): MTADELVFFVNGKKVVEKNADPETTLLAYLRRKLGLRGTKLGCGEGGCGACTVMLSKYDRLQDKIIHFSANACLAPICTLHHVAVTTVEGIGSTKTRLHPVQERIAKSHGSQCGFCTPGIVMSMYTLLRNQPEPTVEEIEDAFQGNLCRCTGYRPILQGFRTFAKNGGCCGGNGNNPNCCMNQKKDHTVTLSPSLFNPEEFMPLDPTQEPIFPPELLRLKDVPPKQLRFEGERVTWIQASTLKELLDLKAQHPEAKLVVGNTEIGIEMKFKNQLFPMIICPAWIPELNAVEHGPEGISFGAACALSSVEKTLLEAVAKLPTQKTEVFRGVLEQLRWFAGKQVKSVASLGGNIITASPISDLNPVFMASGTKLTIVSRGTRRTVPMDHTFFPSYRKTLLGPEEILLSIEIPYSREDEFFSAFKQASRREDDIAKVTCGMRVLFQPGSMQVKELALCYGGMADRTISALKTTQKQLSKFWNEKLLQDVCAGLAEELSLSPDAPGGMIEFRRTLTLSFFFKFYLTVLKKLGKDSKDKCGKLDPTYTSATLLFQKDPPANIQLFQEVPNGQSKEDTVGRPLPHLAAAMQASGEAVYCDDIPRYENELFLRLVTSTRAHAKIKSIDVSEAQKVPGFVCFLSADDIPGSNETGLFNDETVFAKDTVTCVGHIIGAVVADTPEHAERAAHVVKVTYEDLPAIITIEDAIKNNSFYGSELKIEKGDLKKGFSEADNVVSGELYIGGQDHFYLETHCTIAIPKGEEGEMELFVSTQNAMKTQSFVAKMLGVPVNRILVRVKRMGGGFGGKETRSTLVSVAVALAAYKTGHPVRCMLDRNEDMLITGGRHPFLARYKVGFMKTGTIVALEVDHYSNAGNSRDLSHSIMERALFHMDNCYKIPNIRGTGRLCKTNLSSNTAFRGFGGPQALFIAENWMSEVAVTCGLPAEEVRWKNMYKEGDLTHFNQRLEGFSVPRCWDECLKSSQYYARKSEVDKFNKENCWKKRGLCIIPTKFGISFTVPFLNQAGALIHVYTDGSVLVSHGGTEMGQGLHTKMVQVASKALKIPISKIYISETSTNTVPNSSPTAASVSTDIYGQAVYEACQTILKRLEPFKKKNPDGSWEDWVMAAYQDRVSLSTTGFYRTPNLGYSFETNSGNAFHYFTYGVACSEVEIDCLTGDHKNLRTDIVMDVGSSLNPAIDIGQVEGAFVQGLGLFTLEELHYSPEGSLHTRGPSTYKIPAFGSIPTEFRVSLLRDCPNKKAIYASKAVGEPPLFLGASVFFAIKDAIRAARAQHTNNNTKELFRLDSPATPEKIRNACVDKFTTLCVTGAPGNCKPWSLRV

inhibition at 50 µM [1] | Compound | also measured
< 10% | COc1cccc2c1C(=O)c1c(OC)cc(C[N+](C)(C)C)cc1C2=O | 
< 10% | COc1cccc2c1C(=O)c1c(OC)cc(C[N+](C)(C)c3ccccc3)cc1C2=O | 
9.77% | COc1cccc2c1C(=O)c1c(OC)cc(CO)cc1C2=O | 
93.3% | O=Cc1cc(O)c2c(c1)C(=O)c1cccc(O)c1C2=O | inhibition (INH) [2]: Active; IC50 [3]: 2.79 µM; inhibition (INH) ([3]; cattle, 0.1 h): Dose-dependent effect
36.5% | COc1cccc2c1C(=O)c1c(OC)cc(C=O)cc1C2=O | 
< 10% | COc1cccc2c1C(=O)c1c(OC)cc(/C=N/O)cc1C2=O | 
< 10% | COc1cccc2c1C(=O)c1c(OC)cc(/C=N/N)cc1C2=O | 
17.5% | COc1cccc2c1C(=O)c1c(OC)cc(/C=N/c3ccccc3)cc1C2=O | 
93.4% | CC(=O)OC[C@H]1OC(OC(C)=O)[C@H](/N=C/c2cc(O)c3c(c2)C(=O)c2cccc(O)c2C3=O)[C@H](OC(C)=O)[C@@H]1OC(C)=O (stereo not given in full) | IC50 [3]: 8.43 µM
18.4% | O=C1c2cccc(O)c2C(=O)c2c(O)cc(CCl)cc21 | 
14.3% | COc1cccc2c1C(=O)c1c(OC)cc(CCl)cc1C2=O | 
< 10% | O=C1c2cccc(O)c2C(=O)c2c(O)cc(C[n+]3ccccc3)cc21 | 
68.8% | C[N+](C)(C)Cc1cc(O)c2c(c1)C(=O)c1cccc(O)c1C2=O | IC50 [3]: 18.7 µM
< 10% | C[N+](C)(Cc1cc(O)c2c(c1)C(=O)c1cccc(O)c1C2=O)c1ccccc1 | 
< 10% | COc1cccc2c1C(=O)c1c(OC)cc(C[n+]3ccccc3)cc1C2=O | 
94.5% | O=C1c2cccc(O)c2C(=O)c2c(O)cc(/C=N/c3ccccc3)cc21 | IC50 [3]: 3.87 µM
7.2% | CC(=O)OC[C@H]1OC(OC(C)=O)[C@H](NC(=O)c2cc(O)c3c(c2)C(=O)c2cccc(O)c2C3=O)[C@H](OC(C)=O)[C@@H]1OC(C)=O (stereo not given in full) | 
3.63% | O=C(O)c1cc(O)c2c(c1)C(=O)c1cccc(O)c1C2=O [RHEIN] | 

Compound | inhibition at 50 µM [1] | also measured
O=C1c2cccc(O)c2C(=O)c2c(O)cc(CO)cc21 [ALOE-EMODIN] | 22.5% | 
